ChEMBL document CHEMBL4715822, “Structure-based lead optimization to improve antiviral potency and ADMET properties of phenyl-1H-pyrrole-carboxamide entry inhibitors targeted to HIV-1 gp120” (Eur J Med Chem, 2018)
Converted amounts (≈) assume the structure as drawn.

Tests used:
[1] = (§1) Cytotoxicity against human MT2 cells assessed as reduction in cell viability incubated for 4 days by XTT assay; assay type: cell-based; conditions: MT2 cells, time 4 day
[2] = (§2) Cytotoxicity against human TZM-bl cells assessed as reduction in cell viability incubated for 3 days by XTT assay; assay type: cell-based; conditions: TZM-bl cells, time 3 day
[3] = Antiviral activity against HIV-1 3B infected in human MT2 cells assessed as reduction in viral infection pretreated for 30 mins before viral infection and measured after 4 days by ELISA based multi cycle infection assay; assay type: functional, cell-based; conditions: Human immunodeficiency virus 1, M:B_HXB2R
[4] = system: MT2; assay: as §1; assay type: cell-based; conditions: mt2, 96 h, time 4 day
[5] = system: TZM; assay: as §2; assay type: cell-based; conditions: tzm, 72 h, time 3 day
[6] = system: Human immunodeficiency virus 1; assay: Antiviral activity against HIV-1 HXB-2 infected in human TZM-bl cells assessed as reduction in viral infection pretreated for 30 mins before viral infection and measured after 3 days by luciferase based single cycle infection assay; assay type: functional, organism-based; conditions: Human immunodeficiency virus 1, M:B_HXB2R
[7] = Cytotoxicity against dog Cf2Th-CCR5 cells assessed as reduction in cell viability incubated for 48 hrs by XTT assay; assay type: cell-based, Canis lupus familiaris; conditions: for CC50: cf2th-ccr5, 48 h
[8] = Inhibition of HIV1 gp120-mediated cell-cell fusion between viral envelope expressing in human HL2/3 cells to CD4/CCR5 receptor expressing in human TZM-bl cells after 1 hr by luciferase reporter gene assay; assay type: cell-based; conditions: Human immunodeficiency virus 1, HL2/3, 1 h
[9] = Cytotoxicity against human PBMC cells assessed as reduction in cell viability incubated for 1 hr followed by complete medium addition and measured after 48 hrs by XTT assay; assay type: cell-based
[10] = system: Human immunodeficiency virus 1; assay: Antiviral activity against HIV-1 ADA infected in human MOLT-4 cells assessed as reduction in viral transmission to TZM-bl cells incubated for 48 hrs by luciferase based assay; assay type: functional, organism-based; conditions: Human immunodeficiency virus 1, ADA, MOLT-4, 48 h
[11] = Induction viral infection in pseudovirus HIV1 ADA infected in dog Cf2Th-CCR5 cells incubated for overnight followed by pretreated for 30 mins and added to cells measured after 48 hrs by luciferase-based assay; assay type: cell-based; conditions: human immunodeficiency virus 1, cf2th-ccr5, 48.5 h
[12] = system: Human immunodeficiency virus 1; assay: Antiviral activity against pseudovirus HIV-1 HXB-2 harboring Env M434I mutant infected in human U87.CD4.CXCR4 cells assessed as reduction in viral infection pretreated for 30 mins before viral infection and measured after 3 days by luciferase based assay; assay type: functional, cell-based, M:B_HXB2R
Method in brief: (§3)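 Pseudoviruses made in HEK293T by co-transfecting an Env-deleted backbone (pSG3Δenv or pNL4-3.Luc.R-.E-) with an HXB-2 Env plasmid carrying single or double substitutions; Env sequences confirmed by sequencing. Virus pretreated 30 min with graded compound, added to U87-CD4-CXCR4 cells (1 × 10⁴/well, plated overnight), incubated 3 days. Cells lysed, luciferase measured, IC50 calculated.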

[13] = system: Human immunodeficiency virus 1; assay: Antiviral activity against HIV-1 3B infected in human H9 cells assessed as reduction in viral transmission to TZM-bl cells incubated for 48 hrs by luciferase based assay; assay type: functional, organism-based; conditions: Human immunodeficiency virus 1, 3B, H9, 48 h
[14] = system: Human immunodeficiency virus 1; assay: Antiviral activity against pseudovirus HIV-1 HXB-2 harboring Env I424F mutant infected in human U87.CD4.CXCR4 cells assessed as reduction in viral infection pretreated for 30 mins before viral infection and measured after 3 days by luciferase based assay; assay type: functional, cell-based, M:B_HXB2R; method in brief: as §3
[15] = Metabolic stability in human liver microsomes assessed as intrinsic clearance at 3 uM incubated for 120 mins by LC-MS/MS analysis; assay type: ADME, Microsome; conditions: read-out: CLH
[16] = Protein binding in human plasma assessed as unbound fraction at 5 uM by LC-MS/MS analysis; assay type: ADME, cell-free
[17] = Metabolic stability in human liver microsomes assessed as parent compound remaining at 3 uM incubated for 120 mins by LC-MS/MS analysis; assay type: ADME, Microsome; conditions: read-out: Stabilty
[18] = Solubility in 5% DMSO at pH 7.4 at 500 uM incubated for 90 mins in shaker by spectrophotometry; assay type: physicochemical
Method in brief: (§4)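 DMSO stock diluted to 500 μM in universal aqueous buffer pH 7.4 with 2 or 5% DMSO final; quadruplicate, 90 min shaking at room temperature in filter plate, vacuum filtered; filtrate in 20% acetonitrile read by UV absorbance at six wavelengths. Filtrate/standard ratio binned as ~500, 100–500 or <100 μM.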

[19] = Apparent permeability across basolateral to apical side in human Caco2 cells incubated for 2 hrs by LC-MS/MS analysis; assay type: ADME, cell-based, Caco-2; conditions: Caco-2
Method in brief: (§5)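 Caco-2 monolayers grown three weeks to differentiate; compound in transport buffer pH 7.4 (glucose, 10 mM HEPES, HBSS) added apical (A-B) or basal (B-A) side, with or without 100 μM verapamil; 2 h incubation, both sides sampled. Lucifer yellow 100 μM on A side checks integrity (≤2% transport). Papp = (dQ/dt)/(C0 × A); efflux ratio = Papp(B→A)/Papp(A→B).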

[20] = Solubility in 2 % DMSO at pH 7.4 at 500 uM incubated for 90 mins in shaker by spectrophotometry; assay type: physicochemical; method in brief: as §4
[21] = Apparent permeability across apical to basolateral side in human Caco2 cells incubated for 2 hrs by LC-MS/MS analysis; assay type: ADME, cell-based, Caco-2; conditions: Caco-2; method in brief: as §5
[22] = system: Human immunodeficiency virus 1; assay: Antiviral activity against pseudovirus HIV-1 HXB-2 harboring Env A204D mutant infected in human U87.CD4.CXCR4 cells assessed as reduction in viral infection pretreated for 30 mins before viral infection and measured after 3 days by luciferase based assay; assay type: functional, cell-based, M:B_HXB2R; method in brief: as §3

SMILES | IC50 [3] [µM] | CC50 [4] [µM] | CC50 [5] [µM] | IC50 [6] [µM] | other results
NC[C@@H](NC(=O)c1ccc(-c2cc(F)c(C(F)(F)F)c(F)c2)[nH]1)c1ncc(CO)s1 | – | – | – | – | CC50 at 96 h [1]: 15.5 µM; CC50 at 72 h [2]: 23.5 µM
CNC[C@H](NC(=O)c1ccc(-c2ccc(C(F)(F)F)cc2)[nH]1)c1nc(CO)cs1 | 0.1 | 17 | 22.4 | 0.31 | –
CNC[C@@H](NC(=O)c1ccc(-c2ccc(C(F)(F)F)cc2)[nH]1)c1nc(CO)cs1 | 0.6 | 19.8 | 23.5 | 0.62 | –
COC(C)(C)c1csc([C@@H](CN)NC(=O)c2ccc(-c3cc(F)c(Cl)c(F)c3)[nH]2)n1 | 6.1 | 29.5 | 39.6 | 9.3 | –
NC[C@H](NC(=O)c1ccc(-c2cc(F)c(Cl)c(F)c2)[nH]1)c1nc(CO)c(CO)s1 | 3 | 96.7 | > 70 | 2.3 | –
NC[C@@H](NC(=O)c1ccc(-c2ccc(C(F)(F)F)c(F)c2)[nH]1)c1nc(CO)c(CO)s1 | 2 | 72.4 | > 65.4 | 1.8 | –
CC1(C)CC(NC(=O)C(=O)Nc2ccc(Cl)cc2)CC(C)(C)N1 | – | – | – | – | CC50 [7]: > 60 µM; IC50 [8]: 9.1 µM
NC[C@H](NC(=O)c1ccc(-c2ccc(C(F)(F)F)cc2)[nH]1)c1ncc(CO)s1 | – | 36 | 35.6 | – | –
Cc1c(F)cc(-c2ccc(C(=O)N[C@@H](CN)c3nc(CO)cs3)[nH]2)cc1F | 0.18 | 25.5 | 18.5 | 0.18 | –
NC[C@H](NC(=O)c1ccc(-c2ccc(C(F)(F)F)c(F)c2)[nH]1)c1ncc(CO)s1 | 0.25 | 25.6 | 30.5 | 0.44 | –
Cc1c(F)cc(-c2ccc(C(=O)N[C@@H](CN)c3ncc(CO)s3)[nH]2)cc1F | 0.2 | 27 | 33.2 | 0.47 | –
NC[C@H](NC(=O)c1ccc(-c2cc(F)c(Cl)c(F)c2)[nH]1)c1ncc(CO)s1 | – | – | – | – | CC50 at 49 h [9]: > 60 µM; CC50 at 96 h [1]: 37 µM; CC50 at 72 h [2]: 39.5 µM
NC[C@H](NC(=O)c1ccc(-c2ccc(C(F)(F)F)c(F)c2)[nH]1)c1nc(CO)c(CO)s1 | 3.6 | 92.3 | > 65 | 3.1 | –
NC[C@@H](NC(=O)c1ccc(-c2cc(F)c(Cl)c(F)c2)[nH]1)c1ncc(CO)o1 | – | – | – | – | CC50 at 96 h [1]: 44.7 µM; CC50 at 72 h [2]: 30.9 µM
CNC[C@H](NC(=O)c1ccc(-c2cc(F)c(Cl)c(F)c2)[nH]1)c1nc(CO)cs1 | 0.18 | 18.8 | 18 | 0.23 | –
NC[C@H](NC(=O)c1ccc(-c2cc(F)c(Cl)c(F)c2)[nH]1)c1ncc(CO)o1 | – | – | – | – | CC50 at 96 h [1]: 26.5 µM; CC50 at 72 h [2]: 27.7 µM

SMILES | IC50 [3] [µM] | CC50 [4] [µM] | CC50 [5] [µM] | IC50 [6] [µM] | other results
CNC[C@@H](NC(=O)c1ccc(-c2cc(F)c(Cl)c(F)c2)[nH]1)c1nc(CO)cs1 | 0.4 | 24 | 23.8 | 0.25 | –
NC[C@H](NC(=O)c1ccc(-c2cc(F)c(C(F)(F)F)c(F)c2)[nH]1)c1ncc(CO)s1 | – | – | – | – | CC50 at 96 h [1]: 14.3 µM; CC50 at 72 h [2]: 23 µM
NC[C@@H](NC(=O)c1ccc(-c2ccc(C(F)(F)F)c(F)c2)[nH]1)c1nc(CO)cs1 | – | 20.5 | 17.3 | – | –
CC(C)(O)c1csc([C@@H](CN)NC(=O)c2ccc(-c3cc(F)c(Cl)c(F)c3)[nH]2)n1 | 0.8 | 18 | 27.2 | 0.56 | –
NC[C@@H](NC(=O)c1ccc(-c2ccc(C(F)(F)F)cc2)[nH]1)c1nc(CO)cs1 | 1.75 | 15.1 | 27.6 | 0.9 | –
NC[C@@H](NC(=O)c1ccc(-c2ccc(C(F)(F)F)c(F)c2)[nH]1)c1ncc(CO)s1 | 0.24 | 21.5 | 18.5 | 0.2 | –
NC[C@H](NC(=O)c1ccc(-c2ccc(C(F)(F)F)cc2)[nH]1)c1nc(CO)cs1 | 0.3 | 16.3 | 24.4 | 0.47 | –
NC[C@@H](NC(=O)c1ccc(-c2cc(F)c(Cl)c(F)c2)[nH]1)c1nc(CO)c(CO)s1 | 3.34 | 89.9 | 53 | 2.7 | –
NC[C@@H](NC(=O)c1ccc(-c2ccc(C(F)(F)F)cc2)[nH]1)c1ncc(CO)s1 | – | 32 | – | – | IC50 [10]: 1 µM; Activity [11]: Non-Toxic; CC50 at 49 h [9]: 61 µM; IC50 [12]: 0.97 µM; CC50 [7]: 37.7 µM
CC(C)(O)c1csc([C@H](CN)NC(=O)c2ccc(-c3cc(F)c(Cl)c(F)c3)[nH]2)n1 | 0.25 | 16.6 | 28.4 | 0.23 | –
NC[C@@H](NC(=O)c1ccc(-c2cc(F)c(Cl)c(F)c2)[nH]1)c1nc(CO)cs1 | – | 29.6 | 27.7 | – | –
Cc1c(F)cc(-c2ccc(C(=O)N[C@H](CN)c3ncc(CO)s3)[nH]2)cc1F | 0.2 | 26.8 | 32.9 | 0.2 | –
NC[C@@H](NC(=O)c1ccc(-c2cc(F)c(Cl)c(F)c2)[nH]1)c1ncc(CO)s1 | – | – | – | – | CC50 at 96 h [1]: 17.4 µM; CC50 at 72 h [2]: 20.6 µM
NC[C@H](NC(=O)c1ccc(-c2cc(F)c(Cl)c(F)c2)[nH]1)c1nc(CO)cs1 | – | – | – | – | IC50 [10]: 0.44 µM; IC50 [13]: 0.079 µM; IC50 [14]: 1.3 µM; microsomal CLint at 3 µM [15]: 1.6 µL/min/mg; Activity [11]: Non-Toxic; fraction unbound at 5 µM [16]: 0.00281; remaining at 2 h, 3 µM [17]: 90.4%; solubility kinetic at […], 500 µM [18]: 500 µM (≈ 206 µg/mL); Papp B→A at 2 h [19]: 17 ×10⁻⁶ cm/s; CC50 at 49 h [9]: 61 µM; solubility kinetic at […], 500 µM [20]: 100 µM (≈ 41.3 µg/mL); CC50 at 96 h [1]: 32.6 µM; CC50 at 48 h ([7]; Cf2Th-CCR5 cells): > 51 µM; Papp A→B at 2 h [21]: 0.471 ×10⁻⁶ cm/s; CC50 at 72 h [2]: 42.1 µM; IC50 [22]: 0.87 µM
Cc1c(F)cc(-c2ccc(C(=O)N[C@H](CN)c3nc(CO)cs3)[nH]2)cc1F | 0.6 | 15.9 | 20.6 | 0.54 | –
